Activity calls are given as the source filed them. The rule behind the calls is not given here.
Tests used:
Rattus norvegicus [1] = assay: Antihypertensive activity against DOCA-salt induced hypertension in albino rat assessed as reduction in systolic blood pressure at 10 mg/kg, po up to 360 mins by tail-cuff method; type: functional, organism-based; design: dose 10 mg/kg; conditions: Artery
Method in brief: (§1)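 Rats given DOCA 20 mg/kg s.c. twice weekly in olive oil for 4 weeks, with 1% w/v NaCl as drinking water, reaching systolic 160–180 mm Hg. Rats were trained in restrainer and tail-cuff sessions. Compounds in 0.5% CMC were dosed at 10 mg/kg by oral feeding needle, with vehicle and nifedipine groups. BP was read before dosing and after, with the tail warmed at 37 °C for 2–5 min. Each compound was run three times in one week and readings averaged.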

Rattus norvegicus [2] = assay: Antihypertensive activity against DOCA-salt induced hypertension in albino rat assessed as reduction in systolic blood pressure at 10 mg/kg, po after 900 mins by tail-cuff method; type: functional; conditions: Artery, 15 h; method in brief: as §1
Rattus norvegicus [3] = assay: Antihypertensive activity against DOCA-salt induced hypertension in albino rat assessed as reduction in systolic blood pressure at 10 mg/kg, po after 720 mins by tail-cuff method; type: functional; conditions: Artery, 12 h; method in brief: as §1
Rattus norvegicus [4] = assay: Antihypertensive activity against DOCA-salt induced hypertension in albino rat assessed as reduction in systolic blood pressure at 10 mg/kg, po after 600 mins by tail-cuff method; type: functional; conditions: Artery, 10 h; method in brief: as §1
Rattus norvegicus [5] = assay: Antihypertensive activity against DOCA-salt induced hypertension in albino rat assessed as reduction in systolic blood pressure at 10 mg/kg, po after 360 mins by tail-cuff method; type: functional; conditions: Artery, 6 h; method in brief: as §1
Rattus norvegicus [6] = assay: Antihypertensive activity against DOCA-salt induced hypertension in albino rat assessed as reduction in systolic blood pressure at 10 mg/kg, po after 300 mins by tail-cuff method; type: functional; conditions: Artery, 5 h; method in brief: as §1
Rattus norvegicus [7] = assay: Antihypertensive activity against DOCA-salt induced hypertension in albino rat assessed as reduction in systolic blood pressure at 10 mg/kg, po after 240 mins by tail-cuff method; type: functional; conditions: Artery, 4 h; method in brief: as §1
Rattus norvegicus [8] = assay: Antihypertensive activity against DOCA-salt induced hypertension in albino rat assessed as reduction in systolic blood pressure at 10 mg/kg, po after 180 mins by tail-cuff method; type: functional; conditions: Artery, 3 h; method in brief: as §1
Rattus norvegicus [9] = assay: Antihypertensive activity against DOCA-salt induced hypertension in albino rat assessed as reduction in systolic blood pressure at 10 mg/kg, po after 120 mins by tail-cuff method; type: functional; conditions: Artery, 2 h; method in brief: as §1
Rattus norvegicus [10] = assay: Antihypertensive activity against DOCA-salt induced hypertension in albino rat assessed as reduction in systolic blood pressure at 10 mg/kg, po after 60 mins by tail-cuff method; type: functional; conditions: Artery, 1 h; method in brief: as §1
Rattus norvegicus [11] = assay: Antihypertensive activity against DOCA-salt induced hypertension in albino rat assessed as reduction in systolic blood pressure at 10 mg/kg, po after 30 mins by tail-cuff method; type: functional; conditions: Artery, 0.5 h; method in brief: as §1
Rattus norvegicus [12] = assay: Antihypertensive activity against DOCA-salt induced hypertension in albino rat assessed as reduction in systolic blood pressure at 10 mg/kg, po after 15 mins by tail-cuff method; type: functional; conditions: Artery, 0.25 h; method in brief: as §1

SMILES | Activity (Rattus norvegicus [1]) | inhibition in vivo at 10 mg/kg (Rattus norvegicus [2]) [%] | inhibition in vivo at 10 mg/kg (Rattus norvegicus [3]) [%] | inhibition in vivo at 10 mg/kg (Rattus norvegicus [4]) [%] | inhibition in vivo at 10 mg/kg (Rattus norvegicus [5]) [%] | inhibition in vivo at 10 mg/kg (Rattus norvegicus [6]) [%] | inhibition in vivo at 10 mg/kg (Rattus norvegicus [7]) [%] | inhibition in vivo at 10 mg/kg (Rattus norvegicus [8]) [%] | inhibition in vivo at 10 mg/kg (Rattus norvegicus [9]) [%] | inhibition in vivo at 10 mg/kg (Rattus norvegicus [10]) [%] | inhibition in vivo at 10 mg/kg (Rattus norvegicus [11]) [%] | inhibition in vivo at 10 mg/kg (Rattus norvegicus [12]) [%]
CC1=C(C(=O)Nc2ccc([N+](=O)[O-])cc2)C(c2cccc([N+](=O)[O-])c2)N=C(SCc2cccc(Cl)c2)N1 (stereo not drawn) | Active | 10.8 | 12.9 | 19 | 21.6 | 21 | 17.9 | 14.9 | 12.4 | 8.2 | 4.1 | 2.6
CC1=C(C(=O)Nc2ccc(F)cc2)C(c2ccc([N+](=O)[O-])cc2)N=C(SCc2ccccc2Cl)N1 (stereo not drawn) | Active | 11.3 | 13.9 | 17.4 | 21.6 | 18.5 | 15.9 | 12.4 | 8.8 | 6.2 | 3.1 | 1.5
CC1=C(C(=O)Nc2ccc(Br)cc2)C(c2ccc(Cl)cc2Cl)N=C(SCc2ccccc2)N1 (stereo not drawn) | Active | 8.2 | 11.3 | 17.4 | 24.2 | 22.1 | 17.4 | 13.4 | 10.3 | 6.7 | 3.6 | 1.5
COc1ccc(C2N=C(SCc3ccccc3)NC(C)=C2C(=O)Nc2ccc(F)cc2)cc1OC (stereo not drawn) | Active | 1 | 1.5 | 3.1 | 3.6 | 7.2 | 11.8 | 12.9 | 8.8 | 6.2 | 3.6 | 1.5
CC1=C(C(=O)Nc2ccc([N+](=O)[O-])cc2)C(c2cccc([N+](=O)[O-])c2)N=C(SCc2ccccc2)N1 (stereo not drawn) | Active | 14.9 | 17.5 | 27.2 | 32.5 | 25.6 | 21 | 16.5 | 10.3 | 7.7 | 4.1 | 2.6
CC1=C(C(=O)Nc2ccc(F)cc2)C(c2ccc([N+](=O)[O-])cc2)N=C(SCc2ccccc2)N1 (stereo not drawn) | Active | 21 | 27.3 | 32.3 | 38.7 | 38.5 | 32.3 | 23.7 | 18 | 12.3 | 7.2 | 3.1
CC1=C(C(=O)Nc2ccc([N+](=O)[O-])cc2)C(c2cccc([N+](=O)[O-])c2)N=C(SCc2ccc(Cl)cc2)N1 (stereo not drawn) | Active | 12.3 | 15.5 | 26.2 | 33 | 24.1 | 20 | 14.9 | 12.4 | 6.7 | 3.1 | 2.1
COc1ccc(C2N=C(SCc3ccccc3Cl)NC(C)=C2C(=O)Nc2ccc(F)cc2)cc1OC (stereo not drawn) | Active | 21 | 23.2 | 30.3 | 39.2 | 35.9 | 30.3 | 25.3 | 17 | 11.8 | 6.2 | 2.6
CC1=C(C(=O)Nc2ccc([N+](=O)[O-])cc2)C(c2ccc(Br)cc2)N=C(SCc2ccc(F)cc2)N1 (stereo not drawn) | Active | 22.6 | 27.3 | 32.3 | 38.7 | 34.4 | 27.2 | 17.5 | 12.9 | 9.7 | 5.2 | 2.6
CC1=C(C(=O)Nc2ccc([N+](=O)[O-])cc2)C(c2ccc(Br)cc2)N=C(SCc2ccc(Cl)cc2)N1 (stereo not drawn) | Active | 19 | 29.4 | 34.4 | 39.2 | 37.9 | 29.7 | 19.1 | 13.9 | 10.8 | 6.2 | 3.1
CC1=C(C(=O)Nc2ccc([N+](=O)[O-])cc2)C(c2ccc(Br)cc2)N=C(SCc2ccccc2Cl)N1 (stereo not drawn) | Active | 4.1 | 6.7 | 9.7 | 13.9 | 16.9 | 15.4 | 11.3 | 7.7 | 6.7 | 3.6 | 1.5
CC1=C(C(=O)Nc2ccc([N+](=O)[O-])cc2)C(c2ccc(Br)cc2)N=C(SCc2cccc(Cl)c2)N1 (stereo not drawn) | Active | 2.6 | 2.6 | 5.1 | 7.2 | 9.2 | 11.8 | 9.3 | 6.7 | 4.1 | 2.6 | 2.1
COc1ccc(C2N=C(SCc3ccccc3Cl)NC(C)=C2C(=O)Nc2ccc(Br)cc2)cc1 (stereo not drawn) | Active | 7.2 | 10.8 | 13.3 | 20.6 | 17.9 | 15.4 | 11.3 | 8.2 | 6.7 | 4.6 | 3.1
COC(=O)C1=C(C)NC(C)=C(C(=O)OC)C1c1ccccc1[N+](=O)[O-] [NIFEDIPINE] | Active | 16.9 | 18.6 | 24.1 | 38.1 | 32.3 | 25.6 | 17.5 | 11.3 | 7.7 | 3.1 | 1.5
